How the values were obtained:
[1] = Acute toxicity in sc dosed C57BL/6 mouse assessed as maximum tolerated dose by measuring mortality; assay type: organism-based; conditions: in vivo
In short: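 Male C57BL/6 or ICR mice (n = 3/group) dosed subcutaneously with escalating doses, low to high; MTD taken as highest dose giving zero mortality (0/3).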

[2] = target: C-X-C chemokine receptor type 4 (Homo sapiens, UniProt P61073); experiment: Displacement of [125I]CXCL12 from human CXCR4 expressed in HEK293 cell membranes after 1.5 hrs by Topcount method
Chain of C-X-C chemokine receptor type 4 (P61073 whole entry): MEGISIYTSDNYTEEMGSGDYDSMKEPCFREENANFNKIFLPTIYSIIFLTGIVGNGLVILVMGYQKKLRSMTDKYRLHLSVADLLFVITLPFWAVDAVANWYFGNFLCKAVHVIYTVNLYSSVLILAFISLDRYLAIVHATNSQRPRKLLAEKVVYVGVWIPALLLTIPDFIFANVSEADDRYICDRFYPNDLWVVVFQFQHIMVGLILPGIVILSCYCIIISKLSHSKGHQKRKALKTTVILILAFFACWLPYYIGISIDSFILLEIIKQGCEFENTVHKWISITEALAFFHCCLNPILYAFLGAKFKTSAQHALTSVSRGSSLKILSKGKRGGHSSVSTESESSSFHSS

[3] = AUC (0 to 4 hrs) in C57BL/6 mouse at 6 mg/kg, sc measured up to 4 hrs post dose by LC-MS/MS analysis; assay type: ADME, organism-based; design: dose 6 mg/kg, time < 4 hr, route subcutaneous; conditions: in vivo
In short: (§1)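 Male C57BL/6 mice (23.4–25.4 g), quarantined one week, non-fasted, n = 3; single SC dose of 6 mg/kg in 100% saline. Blood taken by cardiac puncture at 0, 0.03, 0.08, 0.25, 1, 1.5, 2 and 4 h and stored at -80 °C. Plasma analysed by LC–MS/MS; parameters from non-compartmental analysis; mean ± SD.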

[4] = Half life in C57BL/6 mouse at 6 mg/kg, sc measured up to 4 hrs post dose by LC-MS/MS analysis; assay type: ADME, organism-based; conditions: in vivo; in short: as §1
[5] = Cmax in C57BL/6 mouse at 6 mg/kg, sc measured up to 4 hrs post dose by LC-MS/MS analysis; assay type: ADME, organism-based; design: dose 6 mg/kg, route subcutaneous; conditions: in vivo; in short: as §1

AUC(0-t) at 4 h [3] [ng·h/mL] | half-life [4] [h] | Cmax [5] [ng/mL] | Compound | MTD [1] [mg/kg] | IC50 [2] [nM]
– | – | – | O=C(O)CNCCC(=O)N1CCC(Nc2ccnc(NCc3cn(CCCNCCCNC4CCCCC4)nn3)n2)CC1 | 100 | 399
– | – | – | Cc1cc(NC2CCNCC2)nc(NCc2cn(CCCNCCCNC3CCCCC3)nn2)n1 | 10 | 23.9
– | – | – | Cc1cc(N(C)C2CCN(C(=O)CCNCC(=O)O)CC2)nc(NCc2cn(CCCNCCCNC3CCCCC3)nn2)n1 | 50 | 97.6
– | – | – | Cc1cc(NC2CCN(CCC(=O)O)CC2)nc(NCc2cn(CCCNCCCNC3CCCCC3)nn2)n1 | 75 | 81.8
– | – | – | CC(C)c1cc(NC2CCNCC2)nc(NCc2cn(CCCNCCCNC3CCCCC3)nn2)n1 | 10 | 61.1
– | – | – | Cc1cc(NC2CCN(CCCCC(=O)O)CC2)nc(NCc2cn(CCCNCCCNC3CCCCC3)nn2)n1 | 75 | 93
– | – | – | Cc1cc(NC2CCN(C(=O)CCCC(=O)O)CC2)nc(NCc2cn(CCCNCCCNC3CCCCC3)nn2)n1 | 50 | 158
7150 | 1.4 | 6200 | c1cc(CN2CCCNCCNCCCNCC2)ccc1CN1CCCNCCNCCCNCC1 [PLERIXAFOR] | – | –
– | – | – | COc1cc(NC2CCNCC2)nc(NCc2cn(CCCNCCCNC3CCCCC3)nn2)n1 | 10 | 473
– | – | – | CCc1cc(NC2CCN(C(=O)CCNCC(=O)O)CC2)nc(NCc2cn(CCCNCCCNC3CCCCC3)nn2)n1 | 50 | 72
– | – | – | Cc1cc(NC2CCN(C(=O)CCCNCC(=O)O)CC2)nc(NCc2cn(CCCNCCCNC3CCCCC3)nn2)n1 | 75 | 88.5
– | – | – | CCc1cc(NC2CCNCC2)nc(NCc2cn(CCCNCCCNC3CCCCC3)nn2)n1 | 10 | 46.8
– | – | – | FC(F)(F)c1cc(NC2CCNCC2)nc(NCc2cn(CCCNCCCNC3CCCCC3)nn2)n1 | 10 | 860
– | – | – | Cc1cc(NC2CCN(C(=O)CC[C@H](N)C(=O)O)CC2)nc(NCc2cn(CCCNCCCNC3CCCCC3)nn2)n1 | 50 | 71.1
– | – | – | Clc1cc(NC2CCNCC2)nc(NCc2cn(CCCNCCCNC3CCCCC3)nn2)n1 | 10 | 708
– | – | – | Cc1cc(NC2CCN(C(=O)CNCCC(=O)O)CC2)nc(NCc2cn(CCCNCCCNC3CCCCC3)nn2)n1 | 100 | 82.6
– | – | – | c1cc(NC2CCNCC2)nc(NCc2cn(CCCNCCCNC3CCCCC3)nn2)n1 | 10 | 34.1
– | – | – | Cc1cc(NC2CCN(C(=O)CCNCP(=O)(O)O)CC2)nc(NCc2cn(CCCNCCCNC3CCCCC3)nn2)n1 | 100 | 91.6
– | – | – | Cc1cc(NC2CCN(C(=O)CCNCCP(=O)(O)O)CC2)nc(NCc2cn(CCCNCCCNC3CCCCC3)nn2)n1 | – | 147
– | – | – | Cc1cc(NC2CCN(CCC(N)=O)CC2)nc(NCc2cn(CCCNCCCNC3CCCCC3)nn2)n1 | 20 | 25.6
– | – | – | Cc1cc(NC2CCN(CCC#N)CC2)nc(NCc2cn(CCCNCCCNC3CCCCC3)nn2)n1 | 20 | 72.1
– | – | – | CCCN1CCC(Nc2cc(C)nc(NCc3cn(CCCNCCCNC4CCCCC4)nn3)n2)CC1 | 10 | 47.8
– | – | – | Cc1cc(NC2CCN(C(=O)CCNCCC(=O)O)CC2)nc(NCc2cn(CCCNCCCNC3CCCCC3)nn2)n1 | 50 | 72.2

Reference: ChEMBL document CHEMBL4024793, “Development of Stem-Cell-Mobilizing Agents Targeting CXCR4 Receptor for Peripheral Blood Stem Cell Transplantation and Beyond” (J Med Chem, 2018)
